Reference: ChEMBL document CHEMBL1926538, “3,5-Disubstituted-thiazolidine-2,4-dione analogs as anticancer agents: design, synthesis and biological characterization” (Eur J Med Chem, 2012)
The source made the active and inactive calls. No cut-off for these calls is given here.

Legend:
U-937 [1] = experiment: Induction of apoptosis in human U937 cells assessed as necrotic cells at 10 uM after 6 hrs by annexinV-propidium iodide staining-based flow cytometric analysis (reference value: 1.2%); format: functional
[2] = target: RAF proto-oncogene serine/threonine-protein kinase (Homo sapiens) (UniProt P04049); experiment: Inhibition of c-Raf at 10 uM
RAF proto-oncogene serine/threonine-protein kinase (Homo sapiens), sequence (P04049 whole entry): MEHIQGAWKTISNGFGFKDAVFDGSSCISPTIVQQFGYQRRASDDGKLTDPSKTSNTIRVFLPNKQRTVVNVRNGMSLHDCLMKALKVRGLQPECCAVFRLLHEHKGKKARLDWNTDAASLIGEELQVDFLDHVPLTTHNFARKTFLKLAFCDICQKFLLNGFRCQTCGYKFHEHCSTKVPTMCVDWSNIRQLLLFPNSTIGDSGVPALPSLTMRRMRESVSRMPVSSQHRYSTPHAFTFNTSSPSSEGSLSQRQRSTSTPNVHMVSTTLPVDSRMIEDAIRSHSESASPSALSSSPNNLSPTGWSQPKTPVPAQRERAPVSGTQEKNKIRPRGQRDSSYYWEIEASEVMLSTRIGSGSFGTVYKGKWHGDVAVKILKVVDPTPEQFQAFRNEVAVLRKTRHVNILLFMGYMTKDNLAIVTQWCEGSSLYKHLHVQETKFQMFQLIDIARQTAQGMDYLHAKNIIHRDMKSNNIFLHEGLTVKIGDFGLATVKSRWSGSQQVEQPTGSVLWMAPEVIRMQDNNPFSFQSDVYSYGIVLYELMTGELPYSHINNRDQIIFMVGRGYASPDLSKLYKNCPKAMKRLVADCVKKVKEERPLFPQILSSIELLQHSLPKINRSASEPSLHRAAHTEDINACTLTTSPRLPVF

U-937 [3] = experiment: inhibition of PI3K-mediated 4-EBP1 phosphorylation in human U937 cells 1 to 10 uM after 1 hr by Western blot analysis; format: cell-based
Outline: (§1)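 Cells in RPMI 1640 with 10% heat-inactivated FBS, 37 °C, 5% CO2; treated in growing medium (DU145 24 h; U937 1 h at 5 × 10⁵/mL). Lysed by sonication in SDS sample buffer with protease inhibitors plus 1 mM orthovanadate and pyrophosphate, boiled 5 min. Blots blocked in 5% milk, primary antibodies 1:1000 overnight at 4 °C, HRP secondary 1:2000, chemiluminescence; α-tubulin loading control.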

[4] = target: RAF proto-oncogene serine/threonine-protein kinase (Homo sapiens) (UniProt P04049); experiment: Inhibition of raf-mediated ERK phosphorylation in human U937 cells at 3 uM after 1 hr by Western blot analysis; format: cell-based; conditions: U-937; outline: as §1

- inhibition [2]: -1%
- inhibition [4]: Active
Structure (SMILES): NCCN1C(=O)S/C(=C\CCC2CCCCC2)C1=O
- Activity (U-937 [1]): 1.4%
- inhibition (U-937 [3]): Active
